This is an account of results in ChEMBL document CHEMBL5696442, “Discovery of type II inhibitors of TGFβ-activated kinase 1 (TAK1) and mitogen-activated protein kinase kinase kinase kinase 2 (MAP4K2)” (J Med Chem, 2015).

The target in test [1] is Cyclin-dependent kinase 16 (Homo sapiens) (UniProt Q00536). As to the kind of experiment: Inhibition of PCTK1 (unknown origin) at 1 uM by Ambit Kinomescan binding assay relative to control.
Test [2] concerns the target Tyrosine-protein kinase SYK (Homo sapiens) (UniProt P43405). The test can be described thus: Inhibition of SYK (unknown origin) at 1 uM by Ambit Kinomescan binding assay relative to control.
Test [3] concerns the target T1, Serine/threonine-protein kinase ULK1 (Homo sapiens) (UniProt O75385).
T1 sequence (whole entry): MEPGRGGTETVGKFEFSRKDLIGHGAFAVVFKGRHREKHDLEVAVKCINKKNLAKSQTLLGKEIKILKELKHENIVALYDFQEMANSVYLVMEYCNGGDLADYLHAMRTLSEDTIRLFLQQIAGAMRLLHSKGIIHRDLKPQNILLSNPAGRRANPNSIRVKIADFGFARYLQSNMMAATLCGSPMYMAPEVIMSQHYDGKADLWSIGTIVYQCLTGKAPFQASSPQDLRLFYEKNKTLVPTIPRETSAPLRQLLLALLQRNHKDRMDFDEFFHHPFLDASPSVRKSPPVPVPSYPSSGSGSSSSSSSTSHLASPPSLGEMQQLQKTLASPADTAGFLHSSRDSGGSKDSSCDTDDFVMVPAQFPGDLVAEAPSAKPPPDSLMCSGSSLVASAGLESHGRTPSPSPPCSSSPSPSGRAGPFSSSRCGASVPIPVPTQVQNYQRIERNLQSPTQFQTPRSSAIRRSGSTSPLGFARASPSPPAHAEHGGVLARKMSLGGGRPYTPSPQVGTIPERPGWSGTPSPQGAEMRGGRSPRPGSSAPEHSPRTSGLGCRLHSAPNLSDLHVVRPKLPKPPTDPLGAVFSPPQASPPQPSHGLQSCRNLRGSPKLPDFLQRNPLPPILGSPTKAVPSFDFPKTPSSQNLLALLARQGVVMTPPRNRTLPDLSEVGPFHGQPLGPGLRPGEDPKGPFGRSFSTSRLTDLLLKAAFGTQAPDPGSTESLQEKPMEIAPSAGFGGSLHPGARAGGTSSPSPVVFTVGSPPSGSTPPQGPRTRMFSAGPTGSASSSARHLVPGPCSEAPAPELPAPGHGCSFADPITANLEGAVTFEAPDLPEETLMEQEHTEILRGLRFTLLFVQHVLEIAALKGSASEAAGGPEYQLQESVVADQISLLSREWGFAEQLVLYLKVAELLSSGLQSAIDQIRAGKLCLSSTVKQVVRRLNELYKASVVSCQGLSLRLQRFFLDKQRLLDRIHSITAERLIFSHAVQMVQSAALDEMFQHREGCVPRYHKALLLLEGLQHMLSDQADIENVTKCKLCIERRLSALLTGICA
As to the kind of experiment: Inhibition of ULK1 Lys2 labeling site in human A-375 cells at 5 uM by KiNativ Profiling analysis relative to control. Format: cell-based.

The target of test [4] is Glycogen synthase kinase-3 alpha (Homo sapiens) (UniProt P49840). As to the kind of experiment: Inhibition of GSK3A Lys2 labeling site in human A-375 cells at 0.5 uM by KiNativ Profiling analysis relative to control. The test is classed as cell-based.
In test [5] the target is Serine/threonine-protein kinase 38-like (Homo sapiens) (UniProt Q9Y2H1). The test can be described thus: Inhibition of NDR2 (unknown origin) at 1 uM by Ambit Kinomescan binding assay relative to control; values are per cent of control.
Test [6] addresses T2, Mitogen-activated protein kinase kinase kinase 3 (Homo sapiens) (UniProt Q99759).
T2 sequence (whole entry): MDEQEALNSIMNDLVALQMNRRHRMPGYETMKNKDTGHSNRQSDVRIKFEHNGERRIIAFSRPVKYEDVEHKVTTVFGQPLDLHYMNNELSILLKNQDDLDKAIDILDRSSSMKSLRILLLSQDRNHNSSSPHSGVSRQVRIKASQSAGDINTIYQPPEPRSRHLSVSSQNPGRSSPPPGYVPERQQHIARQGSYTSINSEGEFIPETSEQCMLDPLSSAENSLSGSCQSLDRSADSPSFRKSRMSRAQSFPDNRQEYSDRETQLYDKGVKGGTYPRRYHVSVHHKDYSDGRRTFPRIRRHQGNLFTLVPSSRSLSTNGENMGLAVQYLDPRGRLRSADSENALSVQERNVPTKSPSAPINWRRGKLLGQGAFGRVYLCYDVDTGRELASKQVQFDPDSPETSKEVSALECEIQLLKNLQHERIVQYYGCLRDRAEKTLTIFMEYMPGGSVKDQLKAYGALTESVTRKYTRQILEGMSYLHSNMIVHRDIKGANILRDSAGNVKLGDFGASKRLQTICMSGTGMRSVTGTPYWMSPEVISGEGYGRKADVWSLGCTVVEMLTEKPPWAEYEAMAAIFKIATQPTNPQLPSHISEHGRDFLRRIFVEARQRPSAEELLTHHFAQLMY
As to the kind of experiment: Inhibition of MAP3K3 (unknown origin) at 1 uM by Ambit Kinomescan binding assay relative to control; values are per cent of control.

Test [7] concerns Tyrosine-protein kinase ABL1 (Homo sapiens), P00519 [T315I]. As to the kind of experiment: Inhibition of phosphorylated ABL1 T315I mutant (unknown origin) at 1 uM by Ambit Kinomescan binding assay relative to control; values are per cent of control.
Test [8] concerns the target Calcium/calmodulin-dependent protein kinase kinase 2 (Homo sapiens) (UniProt Q96RR4). The test can be described thus: Inhibition of CAMKK2 (unknown origin) at 10 uM by Ambit Kinomescan binding assay relative to control.
In test [9] the target is Rho-associated protein kinase 2 (Homo sapiens) (UniProt O75116). As to the kind of experiment: Inhibition of ROCK2 Lys2 labeling site in human A-375 cells at 0.5 uM by KiNativ Profiling analysis relative to control. Format: cell-based. The method in brief: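 Live A375 melanoma cells treated with compound at 5 or 0.5 μM, then lysed. Lysate kinases were labeled with a lysine-reactive ATP or ADP-biotin probe. Inhibition was read as protection of labeling sites from the probe.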

For test [10], the target named is Phosphatidylinositol 4-phosphate 3-kinase C2 domain-containing subunit beta (Homo sapiens) (UniProt O00750). As to the kind of experiment: Inhibition of PIK3C2B ATP labeling site in human Huh-7 cell lysate at 1 uM by KiNativ Profiling analysis relative to control. The test is classed as subcellular.
Test [11] addresses Ribosomal protein S6 kinase alpha-3 (Homo sapiens) (UniProt P51812). As to the kind of experiment: Inhibition of RSK2 domain2 Protein Kinase Domain labeling site in human Huh-7 cell lysate at 1 uM by KiNativ Profiling analysis relative to control. The test is classed as subcellular.
Test [12] deals with Myosin light chain kinase, smooth muscle (Homo sapiens) (UniProt Q15746). The test can be described thus: Inhibition of smMLCK Lys2 labeling site in human Huh-7 cell lysate at 1 uM by KiNativ Profiling analysis relative to control. Format: subcellular.
Sequence of Myosin light chain kinase, smooth muscle (Homo sapiens) (Q15746 whole entry): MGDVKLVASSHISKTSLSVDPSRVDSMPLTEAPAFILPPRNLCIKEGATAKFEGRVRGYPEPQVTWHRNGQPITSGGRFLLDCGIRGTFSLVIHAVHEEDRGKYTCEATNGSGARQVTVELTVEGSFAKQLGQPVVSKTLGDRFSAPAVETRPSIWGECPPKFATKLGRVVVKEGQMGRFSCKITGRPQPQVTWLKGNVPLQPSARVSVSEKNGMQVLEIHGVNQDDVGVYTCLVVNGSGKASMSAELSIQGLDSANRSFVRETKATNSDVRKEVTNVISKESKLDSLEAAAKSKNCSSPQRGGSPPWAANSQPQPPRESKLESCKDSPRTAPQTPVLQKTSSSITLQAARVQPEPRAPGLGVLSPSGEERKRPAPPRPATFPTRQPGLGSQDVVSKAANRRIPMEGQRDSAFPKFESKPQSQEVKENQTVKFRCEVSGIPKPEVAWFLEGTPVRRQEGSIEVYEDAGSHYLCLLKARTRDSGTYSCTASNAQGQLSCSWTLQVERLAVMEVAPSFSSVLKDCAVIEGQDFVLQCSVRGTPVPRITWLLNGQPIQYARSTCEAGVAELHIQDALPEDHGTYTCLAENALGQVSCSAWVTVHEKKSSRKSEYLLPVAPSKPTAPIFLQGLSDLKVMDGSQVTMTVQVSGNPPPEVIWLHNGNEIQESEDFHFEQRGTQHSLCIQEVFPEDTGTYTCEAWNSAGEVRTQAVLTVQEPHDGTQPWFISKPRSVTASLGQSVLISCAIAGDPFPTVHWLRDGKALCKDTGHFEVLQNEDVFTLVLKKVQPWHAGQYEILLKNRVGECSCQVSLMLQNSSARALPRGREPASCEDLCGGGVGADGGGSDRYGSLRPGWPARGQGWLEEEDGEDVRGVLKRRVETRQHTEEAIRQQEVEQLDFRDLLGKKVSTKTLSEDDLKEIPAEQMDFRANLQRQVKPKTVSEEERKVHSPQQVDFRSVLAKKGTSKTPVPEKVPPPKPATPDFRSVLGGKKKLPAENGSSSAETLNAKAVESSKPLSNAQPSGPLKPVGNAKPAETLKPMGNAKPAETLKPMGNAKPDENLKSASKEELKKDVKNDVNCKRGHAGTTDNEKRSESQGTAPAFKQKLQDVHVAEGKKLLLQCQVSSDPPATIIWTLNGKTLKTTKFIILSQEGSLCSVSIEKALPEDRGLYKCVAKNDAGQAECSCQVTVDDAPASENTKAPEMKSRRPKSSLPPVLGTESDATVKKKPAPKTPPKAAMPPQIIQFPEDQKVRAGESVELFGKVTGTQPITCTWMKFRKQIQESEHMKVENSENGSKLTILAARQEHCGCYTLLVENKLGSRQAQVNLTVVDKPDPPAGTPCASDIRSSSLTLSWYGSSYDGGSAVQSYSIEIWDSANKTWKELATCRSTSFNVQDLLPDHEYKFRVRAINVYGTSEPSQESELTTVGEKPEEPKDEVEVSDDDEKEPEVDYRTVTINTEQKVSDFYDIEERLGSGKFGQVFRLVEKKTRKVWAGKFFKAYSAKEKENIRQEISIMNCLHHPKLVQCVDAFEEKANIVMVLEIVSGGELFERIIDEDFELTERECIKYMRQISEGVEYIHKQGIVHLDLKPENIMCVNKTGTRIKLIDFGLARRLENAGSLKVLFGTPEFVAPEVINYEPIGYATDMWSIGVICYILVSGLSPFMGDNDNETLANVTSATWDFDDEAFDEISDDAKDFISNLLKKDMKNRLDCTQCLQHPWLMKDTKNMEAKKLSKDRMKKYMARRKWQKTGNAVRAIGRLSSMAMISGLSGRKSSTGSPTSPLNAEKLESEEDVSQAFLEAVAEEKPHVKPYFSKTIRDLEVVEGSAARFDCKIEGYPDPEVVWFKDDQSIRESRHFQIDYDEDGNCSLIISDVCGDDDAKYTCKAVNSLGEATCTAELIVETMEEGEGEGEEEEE

Sequence of Rho-associated protein kinase 2 (Homo sapiens) (O75116 whole entry, looked up): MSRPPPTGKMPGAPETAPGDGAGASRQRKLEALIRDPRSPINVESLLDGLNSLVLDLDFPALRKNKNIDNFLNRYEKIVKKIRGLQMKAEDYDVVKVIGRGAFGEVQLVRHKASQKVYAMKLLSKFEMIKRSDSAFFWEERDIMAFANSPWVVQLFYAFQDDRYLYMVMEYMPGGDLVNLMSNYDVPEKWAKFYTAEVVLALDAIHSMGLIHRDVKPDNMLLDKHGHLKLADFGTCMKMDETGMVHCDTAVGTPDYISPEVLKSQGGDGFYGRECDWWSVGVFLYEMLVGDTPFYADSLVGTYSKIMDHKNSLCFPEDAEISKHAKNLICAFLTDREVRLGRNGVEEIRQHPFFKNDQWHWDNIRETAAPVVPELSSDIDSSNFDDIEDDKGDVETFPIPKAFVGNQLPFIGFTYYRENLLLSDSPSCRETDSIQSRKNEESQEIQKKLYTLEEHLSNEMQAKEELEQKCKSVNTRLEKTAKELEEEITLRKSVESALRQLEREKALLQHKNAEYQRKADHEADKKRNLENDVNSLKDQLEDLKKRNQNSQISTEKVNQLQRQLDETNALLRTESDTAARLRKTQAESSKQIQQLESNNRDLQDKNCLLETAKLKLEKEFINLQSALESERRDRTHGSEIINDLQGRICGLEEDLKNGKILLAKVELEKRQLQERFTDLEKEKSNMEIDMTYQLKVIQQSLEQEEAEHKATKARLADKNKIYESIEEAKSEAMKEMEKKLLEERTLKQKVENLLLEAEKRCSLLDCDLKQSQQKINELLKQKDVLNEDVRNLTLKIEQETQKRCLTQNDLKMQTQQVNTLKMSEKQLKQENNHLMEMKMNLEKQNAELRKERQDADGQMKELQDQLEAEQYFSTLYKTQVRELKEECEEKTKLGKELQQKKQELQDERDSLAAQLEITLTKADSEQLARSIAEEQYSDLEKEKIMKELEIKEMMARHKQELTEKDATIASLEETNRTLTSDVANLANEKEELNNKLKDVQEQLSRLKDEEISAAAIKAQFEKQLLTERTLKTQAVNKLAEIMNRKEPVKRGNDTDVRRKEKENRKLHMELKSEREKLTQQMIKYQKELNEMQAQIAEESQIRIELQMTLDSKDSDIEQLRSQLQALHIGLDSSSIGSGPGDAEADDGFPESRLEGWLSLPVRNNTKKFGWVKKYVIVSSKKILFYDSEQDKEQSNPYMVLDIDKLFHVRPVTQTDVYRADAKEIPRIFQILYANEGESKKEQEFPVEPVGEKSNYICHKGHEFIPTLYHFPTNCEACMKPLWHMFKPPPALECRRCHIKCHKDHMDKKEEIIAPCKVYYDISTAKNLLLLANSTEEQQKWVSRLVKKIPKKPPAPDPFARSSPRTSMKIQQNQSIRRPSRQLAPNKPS
Sequence of Phosphatidylinositol 4-phosphate 3-kinase C2 domain-containing subunit beta (Homo sapiens) (O00750 whole entry, the tested form may be a part): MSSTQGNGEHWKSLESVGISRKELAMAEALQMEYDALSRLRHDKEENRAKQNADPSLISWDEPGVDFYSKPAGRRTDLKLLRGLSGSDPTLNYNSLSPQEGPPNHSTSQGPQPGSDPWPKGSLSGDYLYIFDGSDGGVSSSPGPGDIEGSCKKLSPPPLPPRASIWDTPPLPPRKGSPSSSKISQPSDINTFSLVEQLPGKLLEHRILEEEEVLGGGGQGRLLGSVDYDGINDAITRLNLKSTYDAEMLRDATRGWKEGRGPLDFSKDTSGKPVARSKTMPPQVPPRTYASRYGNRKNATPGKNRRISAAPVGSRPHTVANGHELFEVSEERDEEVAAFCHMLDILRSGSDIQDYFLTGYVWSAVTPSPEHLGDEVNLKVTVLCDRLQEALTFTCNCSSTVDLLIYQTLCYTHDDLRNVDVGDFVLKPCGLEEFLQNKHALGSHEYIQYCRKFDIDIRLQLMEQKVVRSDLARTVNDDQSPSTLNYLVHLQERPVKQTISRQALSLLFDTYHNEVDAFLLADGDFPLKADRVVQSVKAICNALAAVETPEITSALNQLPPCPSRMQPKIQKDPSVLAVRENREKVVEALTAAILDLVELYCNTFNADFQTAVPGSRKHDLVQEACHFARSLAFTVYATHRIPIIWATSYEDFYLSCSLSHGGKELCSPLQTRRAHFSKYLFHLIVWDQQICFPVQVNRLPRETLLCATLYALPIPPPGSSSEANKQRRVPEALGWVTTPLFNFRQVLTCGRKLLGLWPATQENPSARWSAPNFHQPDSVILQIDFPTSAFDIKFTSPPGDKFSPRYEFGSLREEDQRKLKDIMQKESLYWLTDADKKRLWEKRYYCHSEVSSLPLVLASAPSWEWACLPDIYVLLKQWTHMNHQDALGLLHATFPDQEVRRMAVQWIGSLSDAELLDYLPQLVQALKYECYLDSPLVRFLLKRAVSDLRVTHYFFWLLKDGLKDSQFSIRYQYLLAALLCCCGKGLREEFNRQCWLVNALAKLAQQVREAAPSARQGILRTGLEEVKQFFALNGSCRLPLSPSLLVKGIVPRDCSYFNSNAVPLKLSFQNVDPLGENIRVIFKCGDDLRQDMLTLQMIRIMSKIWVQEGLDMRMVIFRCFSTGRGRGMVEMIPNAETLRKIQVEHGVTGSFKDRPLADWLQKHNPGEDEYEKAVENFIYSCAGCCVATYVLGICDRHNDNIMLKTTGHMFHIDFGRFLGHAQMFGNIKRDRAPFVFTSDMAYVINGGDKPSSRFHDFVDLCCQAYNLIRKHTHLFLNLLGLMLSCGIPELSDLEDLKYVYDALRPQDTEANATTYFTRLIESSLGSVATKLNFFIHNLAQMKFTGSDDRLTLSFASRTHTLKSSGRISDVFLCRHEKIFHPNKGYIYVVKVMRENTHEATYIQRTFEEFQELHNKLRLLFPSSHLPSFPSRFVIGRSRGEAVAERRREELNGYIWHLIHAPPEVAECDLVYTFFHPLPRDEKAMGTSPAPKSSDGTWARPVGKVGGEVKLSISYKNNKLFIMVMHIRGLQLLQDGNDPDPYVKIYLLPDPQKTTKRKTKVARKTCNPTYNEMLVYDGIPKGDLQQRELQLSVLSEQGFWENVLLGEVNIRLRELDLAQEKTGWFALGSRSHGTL

As for `CCN1CCN(Cc2ccc(NC(=O)c3ccc(C)c(/C=C/c4cnc5[nH]ccc5c4OC)c3)cc2C(F)(F)F)CC1`, the inhibition (usually the drop in the measured response relative to a control, in per cent) in test [1] was 100%; in [2] it was 18%; in [3], -1.3%; in [4], 11.4%. Further, the values for the residual activity in test [5] and in test [6] were 79% and 2%, respectively. In [7], the percent of control was determined as 5.4%.

As to `CCN1CCN(Cc2ccc(NC(=O)c3ccc(C)c(Oc4ccnc5[nH]ccc45)c3)cc2C(F)(F)F)CC1`, the inhibition was 28% in [8] and 2.3% in test [9].

For `CNc1cc(Oc2cc(C(=O)Nc3cc(N4CCN(C)CC4)cc(C(F)(F)F)c3)ccc2C)ncn1`, the values for the inhibition in test [10], in test [11] and in test [12] were 9%, 5.9% and -5.1%, respectively.
